Bioassay records (PubChem BioAssay)
H9c2 protect – cardioprotection against H2O2-induced cell death, primary screen, uHTS, H9c2 cells, ATPLite luminescence; hit rate 0.63% among 360,000; protection from H2O2 cell death, % at 20 µM; H9c2 cardiomyocytes, H2O2 injury protection, 2 h;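 active = compounds giving at least 50% protection of heart cells from peroxide-induced death in the single-dose screen, raw or plate-pattern-corrected value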;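 note: 0% = DMSO wells with peroxide and 100% = DMSO wells without peroxide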
CHOP UPR activ – activators of apoptotic CHOP UPR arm, primary screen, cell-based, CHO-CHOP luciferase reporter, luminescence, uHTS. hit rate 0.34% among 330,000. activation, % at 10 µM. UPR activation; percent of tunicamycin response over DMSO baseline;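 active = at 10 µM dose, activation of 40% or more, normalized to positive control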;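 note: 100% = tunicamycin at 10 µg/mL and 0% = DMSO alone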
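Test system: CHO CHOP reporter cells. Input: 500 CHO-CHOP cells per well. Medium: F12 with 10% FBS. Technique: luciferase luminescence. Measure: percent activation relative to tunicamycin control. Dosing: 10 µM compound, 0.5% DMSO. Timing: 16-18 h cell attachment, then 6 h compound exposure, 37 °C.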
UPR XBP1 act – activators of adaptive XBP1 UPR arm, primary screen, cell-based, CHO-XBP1 luciferase reporter, luminescence, uHTS; activation, % at 20 µM; IRE1-XBP1 UPR activation; percent of tunicamycin response, DMSO as zero; hit rate 0.33% among 330,000; AID 463104, 2010;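 active = versus positive control, 20 µM dose yields 30% or more activation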;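 note: 100% = tunicamycin at 10 µg/mL and 0% = DMSO only wells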
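Test system: CHO-XBP1 luciferase reporter cells | Buffer or medium: Serum-containing F12 medium, 10% FBS | Schedule: 6 h compound exposure at 37 °C, 5% CO2 | Detection: Steady-Glo luciferase glow luminescence, 10 min after reagent addition | Read-out basis: Activation, % of tunicamycin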
hiPSC survival – enhancers of single-cell hiPSC survival, primary screen, ATPlite luminescence | 100% = ROCK inhibitor wells, 0% = DMSO | survival enhancement, % at 20 µM | hit rate 0.044% among 360,000 | AID 602274, 2012; in the data active = survival enhancement above about 18%;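 note: cells exposed to compounds for 16 hours before the ATP read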
CHOP inhibitor – inhibitors of CHOP promoter induction, primary screen, cell-based, unfolded protein response, luciferase reporter. hit rate 3.8% among 220,000. inhibition, % at 10 µM. CHO-K1 CHOP-promoter luciferase, tunicamycin-induced, 15-18 h;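 active = compounds that reduced the stress-induced luciferase reporter signal by more than about 70% of percent inhibition, limit read from the data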;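 note: 0% = tunicamycin plus vehicle and 100% = wells without tunicamycin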
* = called active by the depositor; x = not tested or not shown. This is one part of a sample in which hits are shown more often than they occur.

SMILES	H9c2 protect	CHOP UPR activ	UPR XBP1 act	hiPSC survival	CHOP inhibitor
O=C(Nc1ccc([N+](=O)[O-])cc1)Nc1ccc(N2CCOCC2)c2nonc12	-27	-2	10	0	76*
COc1cc(CNc2nc(C)c([N+](=O)[O-])c(C)c2C#N)cc(OC)c1OC	-14	-1	-1	0	79*
CCCCN1C(=O)C(CC(=O)NCCCN(C)C)CC(C(=O)N2CCCCCC2)=C1C (stereo not given)	x	x	x	-2	x
Cc1ccccc1S(=O)(=O)NC(=O)C1(C)CCN1C(=O)Cc1ccccc1Cl (stereo not given)	6	x	x	-2	x
Clc1cccc(Cl)c1CSc1cc2c(nn1)-c1ccccc1CC2	-4	4	5	0	3
CCCCn1c(=O)[nH]c(=O)c2c1nc(-c1ccc(CC)c([N+](=O)[O-])c1)n2C	x	-1	8	x	76*
Oc1ccccc1N=Nc1ccccc1O	27	x	x	-5	73*
Cc1nc(Nc2ccccc2)sc1-c1ccccc1	-20	7	0	-4	70*
NC(Cc1ccc(Cl)cc1)c1csc(Nc2ccc(-c3ccccc3)nn2)n1 (stereo not given)	-12	x	x	-4	x
CCC(=O)c1ccc(OC(=O)C2CCN(C3=NS(=O)(=O)c4ccccc43)CC2)cc1	7	-1	0	1	x
CC1(C)CC(=O)C=C(NC2=CC3OC(c4ccccc4)OCC3OC2=O)C1 (stereo not given)	-20	17	-3	3	103*
COc1ccc(CCNS(=O)(=O)c2cccc3nsnc23)cc1OC	2	-2	-3	0	15
COc1ccc(-c2noc(CN(C(=O)c3c(-c4ccccc4Cl)noc3C)C(C)C)n2)cc1	2	-4	-4	5	72*
CCOc1ccc(/C=N/Nc2ccc(C(F)(F)F)cc2[N+](=O)[O-])cc1O	-2	2	1	-2	-18
COc1ccc2c(c1)-c1c(sn(-c3ccccc3)c1=S)C(C)(C)N2	-12	0	2	2	70*
O=S(=O)(Nc1ccccc1)c1ccc(F)cc1	6	1	1	2	-15
COc1ccc(Cl)cc1NC(=O)NC1CCCCC1	1	0	-3	2	19
Cc1cc(C(=O)COC(=O)/C=C/c2ccco2)c(C)n1C	3	2	4	-2	x
COCC(=O)N/N=C/c1c(C)[nH]n(-c2ccccc2)c1=O	6	7	-2	0	73*
CCOc1ccc(Br)cc1C(=O)N/N=C/c1ccc([N+](=O)[O-])cc1	-8	3	9	-2	27
Cc1ccc(N2CCN(C(=O)c3ccccc3)CC2)c(C)c1	6	-1	4	-1	41
COc1cccc(CC(=O)OCC(=O)NC(=O)c2ccc(OC(F)F)cc2)c1	-2	0	-2	0	x
O=C(Nc1cccnc1Cl)c1cc(-c2cccc(O)c2)on1	-2	6	3	-1	x
Cc1ccc(S(=O)(=O)c2nc(-c3ccc(F)cc3)oc2SCC(=O)NCC2CCCO2)cc1 (stereo not given)	-5	1	1	-2	36
O=C1COc2ccc(S(=O)(=O)N3CCCC3)cc2N1	4	-1	1	0	x
SMILES	H9c2 protect	CHOP UPR activ	UPR XBP1 act	hiPSC survival	CHOP inhibitor
COc1ccccc1Cc1c(C(C)(C)C)nc2ccc(C)cn12	-2	x	x	3	x
O=C(NC1c2ccccc2Oc2ccccc21)c1ccc([N+](=O)[O-])cc1	-10	x	x	0	x
O=C(c1ccccc1)c1nn(-c2ccccc2)c(=O)cc1C(F)(F)F	-2	1	-2	4	24
COc1cc(NC(=O)Cn2nc(C(F)(F)F)c(Br)c2C)cc([N+](=O)[O-])c1	-24	3	-3	-1	94*
O=C(c1ccccc1)N1CCN(CC2CC=CCC2)CC1 (stereo not given)	-1	0	-1	8	79*
COc1ccc(NC(=O)c2cc(C3CCCCN3C(=O)c3ccc(NC(C)=O)cc3)on2)c(C)c1 (stereo not given)	10	x	x	8	x
FC(F)(F)c1nc(N2CCCC2)ncc1-c1nnnn1-c1ccccc1	-31	2	0	-3	72*
O=Cc1cn(-c2ccccc2)nc1-c1ccc(F)cc1	-4	5	0	0	x
Cc1ccc(C)c(Oc2cc(NC(=O)CCCn3nc(C)c([N+](=O)[O-])c3C)cc([N+](=O)[O-])c2)c1	-18	12	-2	0	80*
CCOC(=O)N1CCN(C(=O)C[C@@H]2C[C@@]3(C(=O)OCC)CCC=C3N(Cc3cccc4ccccc34)C2=O)CC1	x	x	x	-1	x
COc1ccc(/C=N/Nc2ccc([N+](=O)[O-])cc2S(=O)(=O)N2CCN(C)CC2)cc1	2	3	3	-2	71*
CCCS(=O)(=O)NC(=O)C1(C)CCN(C(=O)Cc2ccc(F)cc2)C1 (stereo not given)	2	x	x	0	x
C=CCO/N=C(/C)c1c(O)c(CC)c(-c2ccccc2)n(-c2ccccc2)c1=O	-1	0	-2	4	72*
Cc1ccc(NC(=O)O/N=C/c2ccc(N(C)C)cc2)cc1	-8	6	2	0	x
COCCCN1C(=O)C(CC(=O)NCc2cccs2)CC(C(=O)N2CCCCCC2)=C1C (stereo not given)	x	x	x	-2	x
CC(C)[C@@H]1NC(=O)[C@H](CCCCN)NC(=O)[C@@H](Cc2c[nH]c3ccccc23)NC(=O)[C@H](Cc2ccc(O)cc2)NC(=O)[C@H](C)N(C)C(=O)[C@H](Cc2ccccc2)NC1=O	x	x	x	x	-1
Nc1ccc(N=Nc2ccccc2O)c(N)c1	-4	6	4	0	x
O=C(NN=Cc1ccc(O)c(O)c1)c1ccccc1	28	x	x	-1	x
CNC(=S)N(Cc1ccco1)Cc1cc2cc(OC)ccc2[nH]c1=O	2	0	1	-1	7
CCc1ccccc1NC(=O)c1cc(-c2cccc(O)c2)on1	-8	3	0	2	55
COc1cc(-c2cc(NC=O)c3ncc(-c4cccc(C(F)(F)F)c4)n3c2)cc(OC)c1OC	59*	x	x	2	x
CCOc1ccc(CNC(=O)C2CCN(S(=O)(=O)N3CCC(C)CC3)CC2)cc1OC	-4	x	x	1	x
c1ccc(-c2nc(-c3cccs3)[nH]c2-c2ccccc2)cc1	-3	2	-1	-1	74*
CC(=O)c1c(C)[nH]c(C(=O)OCC(=O)Nc2sc3c(c2C#N)CCC(C)C3)c1C (stereo not given)	-17	2	-1	0	94*
CCCCCCCCNC(=O)/C(C#N)=C/c1ccc(SC)cc1	-12	3	0	1	93*
COc1ccc(CNc2nc3c(c(C(F)(F)F)n2)CCCCC3)cc1	x	x	x	x	90*
Cc1csc(SCC(=O)c2cc(C)n(Cc3cccs3)c2C)n1	-38	-7	-5	-4	76*
O=S1(=O)CCN(Cc2cccnc2)CC1	3	x	x	0	x
